This is an account of results in ChEMBL document CHEMBL1142147, “Action of disinfectant quaternary ammonium compounds against Staphylococcus aureus” (2007).

SMILES strings stand for the structures. Active and inactive are the calls of the source. The rule behind the calls is not given here.

For assay [1], the system named is Staphylococcus aureus. The experiment in a line: Antibacterial activity against 10^5 CFU/ml Staphylococcus aureus ATCC 6538 after 48 hrs. In kind it is functional. The settings on record: ATCC 6538, 48 h. The method in brief:
(§1)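 Spots of 5 μl inoculum (10-fold dilutions, 1 × 10⁹ to 1 × 10⁵ CFU/ml in HEPES) applied in triplicate. Incubated at 35°C and read visually at 24 and 48 h. MIC taken as no growth or <10 colonies in every spot of the triplicate.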

Assay [2] relates to Staphylococcus aureus. The experiment in a line: Antibacterial activity against 10^6 CFU/ml Staphylococcus aureus ATCC 6538 after 48 hrs. As to conditions: ATCC 6538, 48 h. In kind it is functional. Summed up:
as §1

Assay [3] deals with Staphylococcus aureus. The experiment in a line: Induction of membrane collapse in Staphylococcus aureus ATCC 6538 at 12 ug/ml. The format is functional, organism-based. Summed up: (§2)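 Cells (final 2 × 10⁹ CFU/ml) exposed to 4.5 to 18 μg/ml biocide or HEPES at 25°C, shaken. Samples filtered (0.45 μm) at timed points up to 240 min. K⁺ measured by flame emission at 766.5 nm and 260-nm material by A260. Each expressed as percent of the maximal pool (cetrimide 1 mM; TCA extraction). Mean % leakage at 30 min plotted against concentration.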

Assay [4] deals with Staphylococcus aureus. The experiment in a line: Antibacterial activity against 10^9 CFU/ml Staphylococcus aureus ATCC 6538 after 48 hrs. The settings on record: ATCC 6538, 48 h. In kind it is functional. Summed up:
as §1

Assay [5] has as its system Staphylococcus aureus. The assay is described as follows: Antibacterial activity against 10^8 CFU/ml Staphylococcus aureus ATCC 6538 after 48 hrs. The format is functional. As to conditions: ATCC 6538, 48 h. Summed up:
as §1

Assay [6] has as its system Staphylococcus aureus. The assay is described as follows: Reduction of cell count in Staphylococcus aureus ATCC 6538 between 6 to 18 hrs exposure. In kind it is functional. Also noted: scale not given: the % may be the effect or the level left. The method in brief:
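Cells pre-exposed 4 h at 35°C to 9 μg/ml biocide, neutralized, washed, and held in HEPES at 35°C. Samples taken at 0 to 48 h, serially diluted, plated on TSA, incubated 18 h at 37°C and counted as CFU/ml.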

In assay [7] the test system is Staphylococcus aureus. The experiment in a line: Intracellular coagulation in Staphylococcus aureus ATCC 6538 at tested concentrations 4.5, 9, 12 and 15 ug/ml. In kind it is functional, organism-based.
Assay [8] has as its system Staphylococcus aureus. The assay is described as follows: Antibacterial activity against 10^7 CFU/ml Staphylococcus aureus ATCC 6538 after 48 hrs. In kind it is functional. The settings on record: ATCC 6538, 48 h. Summed up: as §1
Assay [9] deals with Staphylococcus aureus. The assay is described as follows: Loss of membrane integrity in Staphylococcus aureus ATCC 6538 at above 4.5 ug/ml. In kind it is functional, organism-based. Summed up:
as §2

Assay [10] relates to Staphylococcus aureus. The experiment in a line: Induction of autolysis in Staphylococcus aureus ATCC 6538 at 9 ug/ml. In kind it is functional, organism-based. The method in brief: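 Washed cells (final 2 × 10⁹ CFU/ml) held with biocide at 9 μg/ml in HEPES at 35°C for 4 h, shaken. Then neutralized with lecithin/Tween 80, washed, and resuspended in HEPES at 35°C. Filtrates (0.45 μm) taken at 0, 2, 4, 18, 22 and 24 h and read at A260. Autolysis taken as 260-nm leakage above the TCA-extractable pool.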

As for `CCCCCCCCCC[N+](C)(C)CCCCCCCCCC.[Cl-]` [DIDECYLDIMETHYLAMMONIUM CHLORIDE], the MIC in [1] was determined as 0.4 µg/mL; in assay [2] it was 0.4 µg/mL; in assay [4], 1.6 µg/mL; in assay [5], 0.6 µg/mL; in assay [8] it was 0.4 µg/mL. Besides, the outcome in [3], in assay [9] and in [10] was Active. For the same compound, the Activity in assay [6] is on record as 90%. Further, in assay [7], the result was inactive.

The MIC is the least concentration at which growth counts as inhibited.
